This is a sample that favours compounds with a hit; in the whole collection about 6.8% have one here.
HSF1 activator: HSF-1 activators, primary screen, NIH3T3-HGL cells, MG132 stress, luminescence, single point | hit rate 1.7% among 300,000 | activation, % at 9 µM | AID 504408, 2011 | NIH3T3-HGL HSF-1 luciferase reporter, 8 h; 100% = twice DMSO control signal;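 active = mean replicate activation of at least 50% with a set share of replicates each reaching 50%; inconclusive = only one of those two conditions met; inactive = mean below 50% and too few replicates reaching it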
HSF1 inh: HSF1 inhibitors in luciferase reporter cells, primary screen, cell-based, NIH3T3, luminescence. NIH3T3-HGL HSE-luciferase, MG132-induced, luminescence 8 h; active compounds read low. activity change, negative = inhibition, % at 7.5 µM (by protocol). hit rate 0.77% among 300,000. AID 2098, 2009;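 active = more than half of replicate wells show activity change below -50%, luminescence cut by over half; inconclusive = some wells, but at most half, below -50%; inactive = no replicate well below -50%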;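 also: luciferase reports HSF-1 transcriptional activity via heat shock element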
PHOSPHO1 inh: PubChem AID 1565 | Phosphoethanolamine/phosphocholine phosphatase (Homo sapiens), Q8TCT1 | recombinant PHOSPHO1, absorbance phosphatase assay | inhibition, % at 13.3 µM | hit rate 1.1% among 290,000; in the data active = inhibition above about 60%
Target sequence (Q8TCT1 whole entry, looked up): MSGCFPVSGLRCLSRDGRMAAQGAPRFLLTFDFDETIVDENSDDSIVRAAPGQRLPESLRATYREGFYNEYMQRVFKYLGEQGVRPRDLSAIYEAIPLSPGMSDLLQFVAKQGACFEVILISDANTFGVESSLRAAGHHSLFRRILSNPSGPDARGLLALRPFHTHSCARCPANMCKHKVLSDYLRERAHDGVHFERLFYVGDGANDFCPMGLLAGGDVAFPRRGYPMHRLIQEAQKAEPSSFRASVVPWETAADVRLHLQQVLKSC
AI-2 QS mod: Vibrio harveyi AI-2 quorum sensing modulators, primary screen, JMH597 strain, luminescence/OD600 ratio | activity change, % at 7.5 µM | AID 2094, 2009 | hit rate 0.4% among 300,000 | Vibrio harveyi JMH597 AI-2 luminescence/OD600 ratio, 9 h; active compounds read low; strain lacks LuxN and CqsS sensors; 0 = neutral-control median; in the data active = activity change below about -75%, passing the limit was not always enough; inconclusive = no clear call, values can overlap the other calls;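 also: luminescence divided by OD600 gain over 9 h not by final OD600 alone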
core dimer inh: inhibitors of HCV core protein dimerization, primary screen, biochemical, TR-FRET, high-throughput; TR-FRET GST/Flag-core106 dimerization, 1536-well; inhibition, % at 5 µM; hit rate 0.33% among 300,000; AID 1899, 2009;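 active = inhibition above the mean of all tested compounds plus 3 SD, set per screening campaign, cut at about 45% in these data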
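test system = GST/Flag-tagged HCV core106 proteins | probe or stimulus = Eu donor and XL665 acceptor anti-tag antibodies | times = compound-protein-antibody incubation 4 h at 22.5 °C | signal = TR-FRET, excitation 340 nm, emission 617 and 671 nm | measure = percent inhibition of core106 dimerization signal | controls = wells lacking GST-core106 and wells with excess unlabelled core106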
ALR inh: inhibitors of human ALR sulfhydryl oxidase, primary screen, biochemical, H2O2 detection, HRP-luminol luminescence, single point. purified ALR, DTT oxidation. inhibition, % (concentration not given with the values). FAD-linked sulfhydryl oxidase ALR (Homo sapiens), P55789. hit rate 3.8% among 290,000;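 active = mean replicate inhibition above about 79%, with every replicate also reaching it, limit read from the data; inconclusive = only one of the two criteria met; inactive = mean below limit and not every replicate reaching it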
Target sequence (P55789 whole entry, looked up): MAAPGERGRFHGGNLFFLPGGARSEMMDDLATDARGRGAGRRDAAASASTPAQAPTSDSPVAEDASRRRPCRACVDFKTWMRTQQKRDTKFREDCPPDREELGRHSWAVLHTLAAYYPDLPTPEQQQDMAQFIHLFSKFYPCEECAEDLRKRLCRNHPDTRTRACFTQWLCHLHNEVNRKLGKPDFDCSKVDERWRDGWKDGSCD
Each line names hits and unclear results; the compound was inactive in the other large screens.

CCCCOc1ccc(C(=O)Nc2cccc(C)n2)cc1	HSF1 activator 57
CC(Sc1nnnn1C)C(=O)Nc1nc(-c2ccc(F)c(F)c2)cs1 (configuration not stated)	none (no result: HSF1 activator, HSF1 inh, PHOSPHO1 inh, AI-2 QS mod, core dimer inh)
Cc1ccc(-c2cn(-c3ccccc3)c(=S)[nH]2)cc1C	HSF1 inh -61 (no result: ALR inh)
CCOC(=O)N1CCC(N2C(=O)c3ccccc3C2Nc2ccc3c(C)cc(=O)oc3c2)CC1 (configuration not stated)	none
CN(C(=S)NCCN1CCOCC1)C(c1ccccc1)c1ccccc1	none
Cc1nn(-c2ccccc2)c(C)c1/C=N/NC(=O)CSc1nnc(SCc2ccc(Cl)cc2)s1	HSF1 activator 68
CCc1ccc2c(c1)[C@H]1OCC[C@H]1[C@@H](c1cccs1)N2	HSF1 activator 69, ALR inh 97
Cc1cccc(OCC(=O)NNc2c3ccccc3nc3ccccc23)c1	ALR inh 99
COc1cccc(OCc2cc(/C=N/NC(=O)c3ccn[nH]3)ccc2OC)c1	core dimer inh 48, ALR inh inconclusive
COc1cccc(Nc2ccc(N3CCCCC3)cc2)c1OC	ALR inh 99.6 (no result: HSF1 activator, HSF1 inh, PHOSPHO1 inh, AI-2 QS mod, core dimer inh)
O=C(O)/C=C/c1ccc2ccccc2n1	none
O=C(COC(=O)c1cccc(S(=O)(=O)N2CCc3ccccc3C2)c1)NCc1ccco1	core dimer inh 51.4
Cc1cccc(N2CCN(C(=O)CCn3c(=O)[nH]c4ccsc4c3=O)CC2C)c1 (configuration not stated)	ALR inh 99
CCc1cc(CC)c(/C=N/NC(N)=O)c(CC)c1	none (no result: ALR inh)
CCN1CCSc2ccc(C(=O)NCc3ccccc3C)cc21	ALR inh 90
O=C(NC1CCCCCC1)c1ccco1	none
CCOC(=O)c1cnc(SCCc2ccccc2)nc1N	HSF1 activator 88
COC(=O)c1sc(NC(=O)c2ccc(Cn3cc(Cl)cn3)o2)c(C#N)c1C	ALR inh 88
Clc1ccc(/C=C/c2ncc3ccccn23)cc1	ALR inh 98.7
Cc1cc(=O)[nH]c(SCC(=O)Nc2ccc(S(=O)(=O)N3CCOCC3)cc2)n1	none (no result: ALR inh)
CCOC(=O)c1nn(-c2ccccc2C)c(=O)cc1OCC(=O)Nc1cccc(OC)c1	none (no result: PHOSPHO1 inh, ALR inh)
Cc1ccc(C)c(N)c1	none (no result: HSF1 activator, HSF1 inh, PHOSPHO1 inh, AI-2 QS mod, core dimer inh)
CCOc1ccc(NC(=O)Nc2cccs2)cc1	none
CCc1ccc2[nH]c(C(=O)N(C)c3ccc(F)cc3F)cc2c1	none
CCNc1ccc(N=Nc2c(C)n(C)n(-c3ccccc3)c2=O)cc1	ALR inh 99
COc1ccc(NC(C)=O)cc1CNC(=O)COc1c(C)c(C)cc(C)c1C	none
COCCCn1c(SCC(=O)NC2CCCC2)nnc1-c1ccncc1	none
Cc1cc(OCc2cc(C(=O)N(C)C(C)c3ccccn3)no2)cc(C)c1Cl (configuration not stated)	none
CCN(CC)c1cccc(OCC(=O)N2c3ccccc3CC2C)c1 (configuration not stated)	ALR inh 98 (no result: HSF1 activator, HSF1 inh, PHOSPHO1 inh, AI-2 QS mod, core dimer inh)
O=C(COc1ccccc1)N=C1SC2CS(=O)(=O)CC2N1c1cccc(F)c1 (configuration not stated)	none
Cc1ccc(SCCC(=O)OCC(=O)NCC2CCCCC2)cc1	none
Cc1cc(C(=O)Nc2cnc3ccccc3c2)ccc1[N+](=O)[O-]	none
S=c1[nH]nc(-c2ccc(Cl)cc2)n1/N=C/C=C/c1ccco1	ALR inh 99 (no result: AI-2 QS mod)
O=C(Nc1ccc(Cl)cc1)OCCn1nnnc1C(c1ccccc1Cl)N1CCOCC1 (configuration not stated)	none
O=C(/C=C/c1ccccc1[N+](=O)[O-])NCCCN1CCCC1=O	none
CC1=CC2=C(OC1N(C)C)c1cccc3cccc(c13)C2=O (configuration not stated)	HSF1 activator 63
CNC(=O)c1ccsc1NC(=O)c1ccc(Cl)s1	HSF1 inh -66
Cc1ccc(C(C)(O)CS(=O)(=O)Cc2ccccc2Cl)cc1 (configuration not stated)	HSF1 activator 112
O=C(NCc1ccco1)c1ccc([N+](=O)[O-])o1	AI-2 QS mod -165
NC(=O)c1ccsc1NC(=O)CSc1ccccc1F	HSF1 activator 58
Cc1cccc(C(=O)NC2=NCCS2)c1	none
COC(=O)c1c(NC(=O)c2nn(C)cc2Cl)sc2c1CCCC2	HSF1 activator 58
CC(=O)C(Cc1cccc(F)c1)(Cc1cccc(F)c1)C(C)=O	none
N=c1c(C(=O)NCc2ccco2)cc2c(=O)n3ccccc3nc2n1Cc1ccc(Cl)cc1	core dimer inh 67
CCCn1c(NCc2cc(OC)ccc2OC)nc2ccccc21	ALR inh 89
COC(=O)c1ccc(C)c(NC(=O)CSc2nc3[nH]c(=O)cc(O)c3s2)c1	none (no result: HSF1 activator, HSF1 inh, PHOSPHO1 inh, AI-2 QS mod, core dimer inh)
C/C(CC(=O)Nc1ccc(C)c(Cl)c1)=N\NC(=O)c1ccccn1	HSF1 activator 206 (no result: AI-2 QS mod)
CSCC[C@H](N)C(=O)NC[C@H]1CC[C@H](C(=O)N[C@@H](Cc2ccccc2)C(=O)O)CC1	none (no result: ALR inh)
O=C(CNC(=O)c1cccs1)OCC(=O)c1ccccc1Cl	none (no result: HSF1 activator, HSF1 inh, ALR inh)
O=C(Nc1ccc(S(=O)(=O)Nc2ccccc2)cc1)C1COc2ccccc2O1 (configuration not stated)	none
CC(C)(C)OC(=O)N1Cc2ccccc2C[C@H]1C(=O)NCC(=O)Nc1ccc2c(c1)OCCO2	HSF1 inh -64
CCN(CCS(=O)(=O)c1ccc(Cl)cc1)C(=O)Nc1ccccc1	HSF1 inh -64
O=c1cc(-c2c(F)c(F)c(F)c(F)c2F)oc2c(F)c(F)c(F)c(F)c12	HSF1 inh -94, AI-2 QS mod -78
COCCn1nnnc1C(c1ccccc1OC)N1CCc2ccccc2C1 (configuration not stated)	HSF1 activator 95 (no result: PHOSPHO1 inh)
COc1ccc(NC(=O)CSc2ccc(NC(C)=O)cc2)cc1S(=O)(=O)N1CCCCC1	ALR inh 99
CCN(CC)c1ccc(NC(=O)CCCCC(=O)Nc2ccc(N(CC)CC)cc2)cc1	ALR inh inconclusive (no result: PHOSPHO1 inh)
Cc1cc(C(=O)OCC(=O)Nc2cccc(S(N)(=O)=O)c2)c(C)o1	none (no result: HSF1 activator, HSF1 inh, PHOSPHO1 inh, AI-2 QS mod, core dimer inh)
O=c1[nH]c(/C=C\c2ccc(O)c(O)c2)nc(O)c1[N+](=O)[O-]	ALR inh 99 (no result: core dimer inh)
CCN(CC)c1ccc(NS(=O)(=O)c2ccc(-c3ccc(=O)[nH]n3)o2)c(C)c1	ALR inh 100
CCC(CO)NCC#Cc1ccccc1 (configuration not stated)	HSF1 activator 62
Nc1ccccc1Sc1ccc(C(=O)c2ccccc2C(=O)O)cc1[N+](=O)[O-]	none
Cc1ccccc1-c1noc(C(C)NC(=O)c2ccco2)n1 (configuration not stated)	none (no result: ALR inh)
Cc1nn(CC2CCCCC2)c(N)c1-c1ccccc1	ALR inh 98
CCOc1cc(N2CCOCC2)c(OCC)cc1NC(=O)COC(=O)c1cc2ccccc2cc1O	none
CCOP(=O)(OCC)C(Nc1ccccc1)c1cc(OC)ccc1OC (configuration not stated)	none
CC(=O)N1c2ccc(C)cc2C(c2ccccc2)CC1C (configuration not stated)	HSF1 activator 58 (no result: AI-2 QS mod)

Source: PubChem BioAssay
